Among the data in ChEMBL document CHEMBL1221279, “Synthesis, biological evaluation, and structure-activity relationship study of novel cytotoxic aza-caffeic acid derivatives” (Bioorg Med Chem, 2010) are IC50 values, retold here.

Broadly, the IC50 is the concentration needed to halve the response being measured.

Molecules are shown by their SMILES. Where only a bound is given, the exact number is not on record here.

Holding throughout (format): functional, cell-based
Experiment [1] relates to A549. Briefly: Cytotoxicity against human A549 cells after 72 hrs by MTT assay. Particulars: A549, 72 h. An outline of the steps:
(§1)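 Cells grown in MEM with 10% fetal calf serum, penicillin and streptomycin at 37 °C, 5% CO2. Exponentially growing cells seeded in quadruplicate at 5 × 10³ per well and left 24 h before compounds (DMSO stocks) were added. After 72 h exposure, MTT added for 4 h at 37 °C, formazan dissolved in DMSO, read at 570 nm. IC50 read graphically from dose–response curves.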

Experiment [2] can be described thus: Cytotoxicity against human LS 174T cells after 72 hrs by MTT assay. To be noted: LS174T. An outline of the steps:
as §1
In general terms: Tetrazolium dyes change colour on reduction, which living cells bring about.

Experiment [3] deals with HeLa. Briefly: Cytotoxicity against human HeLa cells after 72 hrs by MTT assay. An outline of the steps: as §1
The nature of experiment [4]: Cytotoxicity against human ECA109 cells after 72 hrs by MTT assay. To be noted: ECa-109, 72 h. An outline of the steps: as §1
Experiment [5] can be described thus: Cytotoxicity against human Bel7404 cells after 72 hrs by MTT assay. To be noted: BEL-7404, 72 h. An outline of the steps: as §1
Experiment [6] can be described thus: Cytotoxicity against human HO8910 cells after 72 hrs by MTT assay. Particulars: HO-8910, 72 h. An outline of the steps:
as §1

The test system of experiment [7] is KB. The experiment in a line: Cytotoxicity against human KB cells after 72 hrs by MTT assay. An outline of the steps:
as §1

In experiment [8] the test system is BGC-823. Briefly: Cytotoxicity against human BGC823 cells after 72 hrs by MTT assay. Particulars: BGC-823, 72 h. An outline of the steps:
as §1

The subject of experiment [9] is K562. Briefly: Cytotoxicity against human K562 cells after 72 hrs by MTT assay. To be noted: K562, 72 h. An outline of the steps: as §1
Experiment [10] relates to PC-3. Briefly: Cytotoxicity against human PC3 cells after 72 hrs by MTT assay. To be noted: PC-3, 72 h. An outline of the steps: as §1
For experiment [11], the system named is HL-60. Briefly: Cytotoxicity against human HL60 cells after 72 hrs by MTT assay. To be noted: HL-60, 72 h. An outline of the steps:
as §1

The subject of experiment [12] is CNE. Briefly: Cytotoxicity against human CNE cells after 72 hrs by MTT assay. An outline of the steps: as §1

In the case of `O=C(/C=C/c1ccc(O)c(O)c1)OCCc1ccccc1` [CAFFEIC ACID PHENETHYL ESTER], the IC50 in experiment [1] came to 26.8 µM; in experiment [2], 9.9 µM; in [3] it was 8.8 µM; in experiment [4], 42.6 µM; in experiment [5], 14.5 µM; in experiment [6], 25.5 µM. Besides, the IC50 is 45.2 µM in experiment [7]; 19.3 µM in experiment [8]; 46 µM in experiment [9]; 91 µM in experiment [10]; 9.8 µM in [11]; 54 µM in [12].
In the case of `O=C(/C=C/c1ccccc1)NNC(=O)c1ccccc1O`, the IC50 is 72.6 µM in [1]; 20.1 µM in experiment [2]; 73.1 µM in [3]; 41.4 µM in [4]; 21.2 µM in experiment [5]; 190 µM in experiment [6]. For the same molecule, the IC50 in experiment [7] amounted to 20.1 µM; in experiment [8], 46 µM; in experiment [9], 0.9 µM; in experiment [10], 40.9 µM; in experiment [11], 39.3 µM; in experiment [12], 43.7 µM.
For `COCOc1ccc(/C=C/C(=O)NCCN2CCOCC2)cc1OCOC`, the IC50 in experiment [1], in [2], in experiment [3], in experiment [4], in experiment [5] and in experiment [6] was above 200 µM throughout. Also, the IC50 in [7], in [8], in experiment [9], in [10], in experiment [11] and in experiment [12] was above 200 µM in each case.
Regarding `O=C(/C=C/C(=O)N1CCN(Cc2ccc(Cl)c(Cl)c2)CC1)c1ccccc1`, the IC50 in experiment [1] is 139 µM; in experiment [2], 67.2 µM; in experiment [3] it was 84.8 µM; in experiment [4], 103 µM; in [5] it was 67.1 µM; in experiment [6], above 200 µM. Further, the IC50 was 103 µM in [7]; 78.8 µM in [8]; above 200 µM in experiment [9]; above 200 µM in [10]; 99.4 µM in experiment [11]; above 200 µM in [12].
Regarding `O=C(/C=C/c1ccc(O)c(O)c1)N1CCN(Cc2ccc(Cl)c(Cl)c2)CC1`, the half-inhibitory concentration (IC50) was above 200 µM in [1]; 50.4 µM in experiment [2]; above 200 µM in experiment [3]; above 200 µM in experiment [4]; above 200 µM in [5]; above 200 µM in experiment [6]. Further, the IC50 in experiment [7] was above 200 µM; in experiment [8], above 200 µM; in experiment [9] it was above 200 µM; in [10], above 200 µM; in [11], 165 µM; in experiment [12], above 200 µM.
As for `O=C(/C=C/c1ccc(O)c(O)c1)NCCc1c[nH]c2ccccc12`, the 50% inhibitory concentration (IC50) was above 200 µM in experiment [1]; 8.4 µM in experiment [2]; 2.7 µM in experiment [3]; above 200 µM in [4]; above 200 µM in [5]; above 200 µM in experiment [6]. In addition, the IC50 is 85.7 µM in [7]; above 200 µM in [8]; above 200 µM in [9]; above 200 µM in [10]; 124 µM in experiment [11]; above 200 µM in experiment [12].
In the case of `COCOc1ccc(/C=C/C(=O)NCCc2c[nH]c3ccccc23)cc1OCOC`, the IC50 in [1] is above 200 µM; in [2], 165 µM; in [3], above 200 µM; in [4] it was 154 µM; in experiment [5] it was above 200 µM; in [6], above 200 µM. The IC50 in [7] is above 200 µM; in [8] it was 143 µM; in experiment [9] it was 195 µM; in [10] it was 157 µM; in experiment [11], above 200 µM; in [12], above 200 µM.
Consider `O=C(/C=C/c1ccccc1)N1CCN(Cc2ccc(Cl)c(Cl)c2)CC1`, for which the IC50 in experiment [1] was 173 µM; in experiment [2], 34.1 µM; in [3], 73.9 µM; in [4], 17 µM; in [5], 44.8 µM; in experiment [6], 45.4 µM. For the same molecule, the IC50 was 20.7 µM in [7]; 31.2 µM in experiment [8]; 14.1 µM in experiment [9]; 12.8 µM in experiment [10]; 82.6 µM in [11]; above 200 µM in experiment [12].
Consider `COc1ccc(/C=C/C(=O)N2CCN(Cc3ccc(Cl)c(Cl)c3)CC2)cc1OC`, for which the IC50 was above 200 µM in experiment [1]; above 200 µM in [2]; 76.6 µM in experiment [3]; above 200 µM in experiment [4]; 85.7 µM in experiment [5]; 121 µM in experiment [6]. Besides, the IC50 was 69.2 µM in experiment [7]; above 200 µM in [8]; 70.8 µM in experiment [9]; above 200 µM in [10]; 140 µM in [11]; above 200 µM in [12].
Regarding `COCOc1ccc(/C=C/C(=O)N2CCN(Cc3ccc(Cl)c(Cl)c3)CC2)cc1OCOC`, the IC50 in experiment [1] was 107 µM; in experiment [2] it was 139 µM; in [3] it was 29.1 µM; in [4], 7.4 µM; in experiment [5] it was above 200 µM; in experiment [6] it was 69.7 µM. Moreover, the IC50 is 3.7 µM in experiment [7]; 64.4 µM in experiment [8]; 19.3 µM in experiment [9]; 7.4 µM in [10]; 31 µM in [11]; above 200 µM in experiment [12].
Consider `CCOc1ccc(COc2c(OC)cc(/C=C/C(=O)NCCN3CCOCC3)cc2OC)cc1`, for which the IC50 in experiment [1], in experiment [2], in experiment [3], in [4], in [5] and in experiment [6] was above 200 µM throughout. Further, the half-inhibitory concentration (IC50) in experiment [7], in experiment [8], in [9], in experiment [10], in experiment [11] and in [12] was above 200 µM throughout.
